In ChEMBL document CHEMBL2040749, “Novel polycyclic 'cage'-1,2-diamines as potential anti-tuberculosis agents” (2012):

System: Mycobacterium tuberculosis
Experiment: Antitubercular activity against Mycobacterium tuberculosis H37Rv ATCC 25177after 21 days by BACTEC MGIT 960 method
Format: functional
Settings: 504 h
Method in brief: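 Compounds dissolved in 100% methanol (10 mg/mL stock), sonicated, filter-sterilised, diluted in sterile water; twofold serial dilutions, working range 8 to 0.125 µg/mL. Strains grown in Middlebrook 7H9 + OADC at 37 °C; inoculum adjusted to McFarland 1, diluted tenfold to 10^5 CFU/mL into MGIT tubes. Drug-free control received a 1:100 inoculum. MIC is the lowest dilution negative when the control turns positive. Triplicate.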

SMILES	MIC
CC(C)=CCC/C(C)=C/CNC(=O)CN1[C@H]2C3C4CC5C6C4C2C6[C@@]1(O)C53 (mixture of isomers)	1 µg/mL
CC(C)=CCC/C(C)=C/CNCC(=O)N[C@]12O[C@H]3C4C5CC(C6C5C3C61)C42 (mixture of isomers)	1 µg/mL
CC(C)=CCC/C(C)=C/CNCCN[C@@H]1C2C3CC4C5C3CC2C5C41.Cl.Cl (mixture of isomers)	1 µg/mL
CC(C)=CCC/C(C)=C/CNCCNC1C2CC3CC(C2)CC1C3.Cl.Cl (stereo not drawn)	0.5 µg/mL
CC(C)=CCC/C(C)=C/CNCCNC1C2C3CC4C5CC(C42)C1C53.Cl.Cl (racemic)	0.5 µg/mL
CC(C)=CCC/C(C)=C/CNCCN1[C@H]2C3C4CC5C6C4C2C6[C@@]1(O)C53.Cl.Cl (mixture of isomers)	1 µg/mL
CC(C)=CCC/C(C)=C/CNCCN[C@@H]1C2C3CC4C5C3C1C5[C@@H](O)C42.Cl.Cl (mixture of isomers)	0.5 µg/mL
CC(C)=CCC/C(C)=C/CNCCN[C@]12O[C@H]3C4C5CC(C6C5C3C61)C42.Cl.Cl (mixture of isomers)	1 µg/mL
